The values below come from ChEMBL document CHEMBL1926548, “Synthesis and study of new paramagnetic resveratrol analogues” (Bioorg Med Chem, 2011).

Assay [1] deals with RAW264.7. The assay can be described thus: Antiinflammatory activity in mouse RAW264.7 cells assessed as inhibition of LPS-induced nitrite production after 24 hrs by Griess method. Format: functional, cell-based. In a few lines: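 Seeding, medium, overnight culture and treatment as for ROS: LPS 100 ng/mL plus compound at 12.5–100 µM for 24 h. Culture medium mixed with an equal volume of Griess reagent (1% sulphanilamide, 0.1% naphthylethylenediamide, 5% phosphoric acid). Absorbance read at 550 nm and expressed as % of LPS-only mean. n = 6, three repeats.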
For orientation: The Griess reaction detects nitrite, a stable product of nitric oxide.

For assay [2], the system named is RAW264.7. The assay can be described thus: Antiinflammatory activity in mouse RAW264.7 cells assessed as inhibition of LPS-induced ROS production after 24 hrs using DCFH-DA by fluorescent microplate reader. Format: functional, cell-based. In short, it runs like this: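 Cells seeded 5*10^4/well and kept overnight at 37 °C, 5% CO2 in DMEM with 10% heat-inactivated FCS and L-glutamine. Fresh medium, then LPS (E. coli 0127:B8, 100 ng/mL) with or without compound (12.5–100 µM) for 24 h. C400 (2 µg/mL) added for a further 2 h. Fluorescence read at ex 485/em 555 nm. Reported as % of LPS-only mean. n = 6, three repeats.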

A short description of assay [3]: Antioxidant activity in 0.05 M phosphate buffered saline assessed as trolox equivalents of ABTS radical scavenging activity after 6 mins by TEAC assay. Format: functional. In a few lines: (§1)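 ABTS (7 mM in water) reacted with 2.45 mM persulfate (final) for 12–16 h in the dark at room temperature. Diluted in ethanol or 0.05 M PBS pH 7.4 to A734 0.70 ± 0.02. Compound added at 2.5–12.5 µM, read at 734 nm after 6 min at 25 °C. TEAC = slope of % inhibition vs concentration divided by Trolox slope. Three independent experiments.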

A short description of assay [4]: Antioxidant activity in ethyl alcohol assessed as trolox equivalents of ABTS radical scavenging activity after 6 mins by TEAC assay. Format: functional. In a few lines:
as §1

In assay [5] the test system is RAW264.7. The assay can be described thus: Antiinflammatory activity in mouse RAW264.7 cells assessed as inhibition of LPS-induced TNF-alpha production at 50 uM after 1.5 hrs by ELISA. Format: functional, cell-based. In short, it runs like this:
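Cells seeded 2*10^5/well and cultured overnight as above. Fresh medium, then LPS (100 ng/mL) alone or with compound for 1.5 h. TNFα in medium measured with a mouse TNFα ELISA kit, read at 450 nm. Reported as % of LPS-only mean. n = 3, three repeats. Groups compared at p<0.05.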

Activity calls are given as the source filed them. The calls are words filed in the database; no cut-off is given here.

`Oc1ccc(/C=C/c2cc(O)cc(O)c2)cc1`: the inhibition entry in the assay with RAW264.7 [1] and in the assay on RAW264.7 [2] was “Dose-dependent effect” each time. Besides, the Ratio in assay [3] was found to be 1.3; in assay [4], 1. Besides, in the assay with RAW264.7 [5], the inhibition result is “Active”.

Take `CC1(C)c2ccc(/C=C/c3cc(O)cc(O)c3)cc2C(C)(C)N1O`: the Ratio in assay [3] came out at 0.67.

In the case of `CC1(C)C=C(/C=C/c2cc(O)cc(O)c2)CC(C)(C)N1[O]`, the inhibition result with RAW264.7 [1] and in the assay with RAW264.7 [2] was “Dose-dependent effect” throughout. Besides, the Ratio in assay [4] worked out at 0.92. Also, the inhibition entry in the assay on RAW264.7 [5] is “Active”.

`CC1(C)C=C(/C=C/C2=CC(C)(C)N(O)C(C)(C)C2)CC(C)(C)N1O`: the Ratio in assay [3] came out at 0.37.

Regarding `COc1cc(OC)cc(C2=C(c3cc(OC)cc(OC)c3)C(C)(C)NC2(C)C)c1`, the inhibition result in the assay with RAW264.7 [1] and with RAW264.7 [2] was “Dose-dependent effect” in each case. Further, in the assay on RAW264.7 [5], the inhibition result was “Active”.

Consider `COc1cc(/C=C/C2=CC(C)(C)NC(C)(C)C2)cc(OC)c1`, for which the inhibition entry in the assay on RAW264.7 [1] and in the assay with RAW264.7 [2] was “Dose-dependent effect” in each case. In addition, the Ratio was 0.02 in assay [3] and 0.32 in assay [4]. Further, the inhibition result in the assay with RAW264.7 [5] is “Active”.

For the compound `CC1(C)c2ccc(/C=C/c3cc(O)cc(O)c3)cc2C(C)(C)N1[O]`, the inhibition result in the assay on RAW264.7 [1] and with RAW264.7 [2] was “Dose-dependent effect” in each case. Besides, the Ratio in assay [4] worked out at 0.98. Further, the inhibition result in the assay on RAW264.7 [5] was “Active”.

In the case of `COc1ccc(/C=C/c2cc(OC)cc(OC)c2)cc1`, the Ratio in assay [4] was determined as 0.04.

On to `COc1cc(/C=C/C2=CC(C)(C)N(O)C(C)(C)C2)cc(OC)c1`, for which the Ratio in assay [3] was determined as 0.28.

As to `COc1cc(/C=C/C2=CC(C)(C)N([O])C(C)(C)C2)cc(OC)c1`, the inhibition result with RAW264.7 [1] and with RAW264.7 [2] was “Dose-dependent effect” throughout. For the same compound, in assay [4], the Ratio was 0.2.

On to `CC1(C)C(c2ccc(O)cc2)=C(c2cc(O)cc(O)c2)C(C)(C)N1[O]`, for which the inhibition result in the assay with RAW264.7 [1] and in the assay on RAW264.7 [2] was “Dose-dependent effect” throughout. The Ratio in assay [4] is 1.02. The inhibition entry in the assay on RAW264.7 [5] is “inactive”.

Turning to `CC1(C)C=C(/C=C/c2cc(O)cc(O)c2)CC(C)(C)N1O`, the Ratio in assay [3] came to 0.62.

`CC1(C)C=C(/C=C/C2=CC(C)(C)N([O])C(C)(C)C2)CC(C)(C)N1[O]`: the inhibition entry with RAW264.7 [1] and in the assay on RAW264.7 [2] was “Dose-dependent effect” in each case. For the same compound, in assay [4], the Ratio was found to be 0.22. Moreover, in the assay with RAW264.7 [5], the inhibition result is “Active”.
